From PubChem BioAssay
For some of these results: Entries with a potency or affinity are not part of this list. The source made the active and inactive calls.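 How the source made its calls, unless noted: active means GFP response above 150% of the DMSO level; inconclusive means fewer than 70 events counted for a yeast strain; inactive means the rest.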

Legend:
[1] = biological target: Cell division control protein 42 homolog (Homo sapiens) (UniProt P60953); assay: inhibition of fluorescent GTP binding to constitutively active Cdc42 – biochemical, multiplex bead flow cytometry, Bodipy-FL-GTP, dose response (AID 1333;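 active means fitted half-maximal concentration within the tested dose range, moderate curve steepness, a statistically real signal drop, and little compound fluorescence or tag-binding interference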); conditions: bead-based flow cytometry; series mostly up to 100 µM
Sequence of Cell division control protein 42 homolog (Homo sapiens) (P60953 whole entry, looked up): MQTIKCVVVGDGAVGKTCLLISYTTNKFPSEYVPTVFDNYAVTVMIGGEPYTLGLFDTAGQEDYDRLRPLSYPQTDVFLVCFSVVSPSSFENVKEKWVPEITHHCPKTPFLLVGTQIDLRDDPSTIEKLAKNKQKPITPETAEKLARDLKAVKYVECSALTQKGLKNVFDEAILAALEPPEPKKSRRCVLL

[2] = biological target: Cell division control protein 42 homolog (Homo sapiens) (UniProt P60953); assay: inhibition of fluorescent GTP binding to wildtype Cdc42 – biochemical, multiplex bead flow cytometry, Bodipy-FL-GTP, dose response (AID 1334;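 active means fitted half-maximal concentration within the tested range, moderate curve steepness, significant signal drop, and little compound fluorescence or bead-linkage interference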); conditions: bead-based flow cytometry, Bodipy-FL-GTP binding to GST-Cdc42; at 100 µM (top of the series)
[3] = tested on: Ras-related protein Rab-7a (dog), GTP binding; assay: blockers of fluorescent GTP binding to Rab7 – biochemical, wildtype, multiplex bead flow cytometry, dose response (AID 1336; call rule not given here); conditions: bead-based flow cytometry; series mostly up to 100 µM
[4] = biological target: Ras-related C3 botulinum toxin substrate 1 (Homo sapiens) (UniProt P63000); assay: inhibition of wildtype Rac1 nucleotide loading – biochemical, multiplex bead flow cytometry, dose response (AID 1340;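 active means dose curve with midpoint inside tested range, moderate steepness, plateau gap beyond fit error, low compound glow and bead-link interference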); conditions: GST-Rac1 beads, Bodipy-FL-GTP binding; at 100 µM (top of the series)
[5] = biological target: GTPase HRas (Homo sapiens) (UniProt P01112); assay: blockade of GTP loading onto mutant Ras – biochemical, activated mutant, multiplex bead flow cytometry, dose response (AID 1341;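 active means dose-response curve with midpoint inside the tested range, moderate steepness, significant amplitude and little compound fluorescence or bead-attachment interference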;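 further: GST-tagged constitutively activated Ras mutant immobilized on beads and multiplexed with other GTPases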); conditions: bead-based flow cytometry, Bodipy-FL-GTP binding; series mostly up to 100 µM
[6] = hit retest on RPL19A-GFP reporter strain – cell-based, S. cerevisiae, flow cytometry, cherry picks, mother/daughter gates, confirmation (AID 2270;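 active means GFP response below 50% of the DMSO control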); conditions: 3 h, at 10 µM, stronger effect = lower value, 100 = same GFP as DMSO wells
[7] = yeast TOR pathway reporter LAP4-GFP change – cell-based, cherry picks, flow cytometry, mother/daughter gates, confirmation (AID 2271;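 active means GFP response above 150% of the DMSO control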;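 further: ratio of sample to DMSO plate mean so 100% equals DMSO level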); conditions: S. cerevisiae LAP4-GFP strain, 3 h, at 10 µM, stronger effect = higher value
Summary of the method: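 material = Alexa 633-stained baker's yeast GFP-fusion strain | amount = 0.2 OD600 cells | schedule = 30 °C, 3 h compound incubation, rotating | signal = GFP by flow cytometry | measure = per-gate (all, mother, daughter) GFP response vs DMSO | controls = positive rapamycin (400 ng/mL), negative DMSO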

[8] = TOR pathway reporter MEP2-GFP, retest of hits – S. cerevisiae, flow cytometry GFP, cherry picks, confirmation (AID 2272;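 active means GFP response above 150% of the DMSO control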;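 further: ratio of well signal to plate DMSO mean so 100% equals DMSO level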); conditions: S. cerevisiae MEP2-GFP strain, 3 h, at 10 µM, stronger effect = higher value
[9] = yeast AGP1-GFP fluorescence change, single-dose – cell-based, flow cytometry, S. cerevisiae, cherry picks, confirmation (AID 2273);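 further: median GFP channel fluorescence over the whole cell population gate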; conditions: S. cerevisiae AGP1-GFP strain, 3 h, at 10 µM
[10] = TOR pathway CIT2 reporter hit retest – S. cerevisiae, GFP fusion, cherry picks, mother/daughter gates, confirmation (AID 2274); conditions: S. cerevisiae CIT2-GFP strain, flow cytometry, 3 h, at 10 µM, stronger effect = higher value
[11] = measured here: daughter cell gate
[12] = measured here: mother cell gate
[13] = measured here: daughter cell gate response
[14] = measured here: mother cell gate response

Q: What does the source list for `CN1C(=O)N(C)C(=O)C2(Cc3c(ccc4ccccc34)N(C)C2)C1=O`?
A: outcome [1]: inactive; fluorescence, percent of control (lower = inhibition) [2]: 34.8%; outcome [3]: inactive; GTP binding signal, raw median fluorescence (lower = inhibition) (MCF (arbitrary fluorescence units)) [4]: 230; outcome [5]: inactive

Q: Which results are given for `CC[C@@H]1C(=O)OC[C@@H]1Cc1cncn1C`?
A: GFP response vs DMSO [6]: 99.5% (inactive); GFP response vs DMSO [6, 11]: 98.3%; GFP response vs DMSO [6, 12]: 100%; GFP response relative to DMSO [7]: 102% (inactive); GFP response relative to DMSO [7, 13]: 101%; GFP response relative to DMSO [7, 14]: 102%; GFP response vs DMSO [8]: 104% (inactive); GFP response, % of DMSO [9]: 103% (inactive); GFP response, % of DMSO [10]: 99.3% (inactive); GFP response, % of DMSO [10, 11]: 98.3%; GFP response, % of DMSO [10, 12]: 100%

Q: With `CC1(C)CC(n2[nH]c(=O)c3c2NC(=O)CSC3c2ccccc2)CCO1` (configuration not stated) as the molecule, how does the outcome [1] read?
A: inactive

Q: And the fluorescence, percent of control (lower = inhibition) [2]?
A: 35.5%

Q: And the outcome [3]?
A: inactive

Q: And the GTP binding signal, raw median fluorescence (lower = inhibition) (MCF (arbitrary fluorescence units)) [4]?
A: 266

Q: And the outcome [5]?
A: inactive

Q: What does the source list for `O=c1[nH]c(=S)[nH]c(O)c1N=Nc1cc2c(cc1[N+](=O)[O-])OCO2`?
A: outcome [1]: inactive; fluorescence, percent of control (lower = inhibition) [2]: 24.3%; outcome [3]: inactive; GTP binding signal, raw median fluorescence (lower = inhibition) (MCF (arbitrary fluorescence units)) [4]: 211; outcome [5]: inactive

Q: For `C[C@]12CCC(=O)C=C1CC[C@@H]1[C@@H]2CC[C@]2(C)C(=O)CC[C@@H]12`, which GFP response vs DMSO [6] is on record?
A: 96.8% (inactive)

Q: And the GFP response vs DMSO [6, 11]?
A: 95.1%

Q: And the GFP response vs DMSO [6, 12]?
A: 97.7%

Q: And the GFP response relative to DMSO [7]?
A: 102% (inactive)

Q: What about the GFP response relative to DMSO [7, 13] of the same molecule?
A: 102%

Q: What about the GFP response relative to DMSO [7, 14] of the same molecule?
A: 101%

Q: And the GFP response vs DMSO [8]?
A: 94.1% (inactive)

Q: What about the GFP response, % of DMSO [9] of the same molecule?
A: 91.2% (inactive)

Q: And the GFP response, % of DMSO [10]?
A: 98.3% (inactive)

Q: What about the GFP response, % of DMSO [10, 11] of the same molecule?
A: 97.2%

Q: What about the GFP response, % of DMSO [10, 12] of the same molecule?
A: 99.7%
